EphB4 antag = antagonists of human EphB4-ephrin-B2 interaction | P54760 | EphB4 LBD / TNYL-RAW-Alexa532 peptide, fluorescence polarization | inhibition, % at 7 µM | 97,000 tested, 0.15% active;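 active = inhibition above the screen-wide mean inhibition plus 3 SD, cut at about 15% in these data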;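 also: 0% = DMSO wells and 100% = excess unlabeled TNYL-RAW peptide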
PLK1 kinase inh = blocks human PLK1 kinase activity; P53350; recombinant PLK1 kinase, TR-FRET peptide phosphorylation; inhibition, % at 10 µM; 97,000 tested, 0.53% active; AID 619;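 active = inhibition of 50% or more in the single-concentration screen; inactive = inhibition below 50%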;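 also: 0% = DMSO max control and 100% = H-89 dihydrochloride min control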
Target sequence (P53350 whole entry, looked up): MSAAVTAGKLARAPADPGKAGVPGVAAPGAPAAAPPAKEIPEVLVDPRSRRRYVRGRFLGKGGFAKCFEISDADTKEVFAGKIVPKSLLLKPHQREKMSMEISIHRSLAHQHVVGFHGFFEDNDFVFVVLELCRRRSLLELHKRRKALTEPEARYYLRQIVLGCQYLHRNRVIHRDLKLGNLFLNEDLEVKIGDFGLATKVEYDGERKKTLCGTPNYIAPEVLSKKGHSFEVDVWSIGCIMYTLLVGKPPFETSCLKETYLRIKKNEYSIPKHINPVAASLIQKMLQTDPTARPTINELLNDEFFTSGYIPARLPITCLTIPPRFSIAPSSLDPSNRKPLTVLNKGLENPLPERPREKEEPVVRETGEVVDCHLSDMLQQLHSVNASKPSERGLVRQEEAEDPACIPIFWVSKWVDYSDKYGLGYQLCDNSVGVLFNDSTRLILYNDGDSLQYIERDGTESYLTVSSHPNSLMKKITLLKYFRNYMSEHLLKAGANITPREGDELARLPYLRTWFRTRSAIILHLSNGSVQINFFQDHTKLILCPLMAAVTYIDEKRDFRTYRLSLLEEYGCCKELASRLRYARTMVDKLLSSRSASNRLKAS
LYP inh 2 = LYP (human) phosphatase inhibition; Q9Y2R2; recombinant LYP catalytic domain, DiFMUP fluorescence; inhibition, % at 2 µM; 96,000 tested, 0.21% active; AID 640;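 active = inhibition at 2 µM at or above a set limit, the screen mean plus 3 SD, cut at about 24% in these data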;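 also: 0% = DMSO with enzyme and 100% = enzyme fully blocked by orthovanadate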
Rev-RRE block = HIV Rev-RRE protein-RNA interaction inhibition. P05866. Rev peptide-RRE RNA binding, FRET. inhibition, % at 8 µM. 97,000 tested, 0.79% active. AID 704;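 active = inhibition above the screen-wide mean plus 3 SD, cut at about 35% in these data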;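 also: 0% = median DMSO wells and 100% = median Neomycin B control wells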
Target sequence (P05866 whole entry, looked up): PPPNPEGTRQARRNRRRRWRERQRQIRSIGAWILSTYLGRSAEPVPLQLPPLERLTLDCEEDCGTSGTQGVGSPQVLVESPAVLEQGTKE
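Assay system: Labelled RRE RNA duplex and labelled Rev peptide | Times: 5 min preincubation and 15 min binding, 25 °C | Detection: FRET, ex 480 nm, em 540 and 671 nm | Evaluation: % inhibition of FRET ratio versus controls | Benchmarks: DMSO wells as 0% and neomycin B wells as 100% inhibition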
PTPN22 act = increases human PTPN22 phosphatase activity | recombinant LYP, DiFMUP fluorescence; 0 = plate median, 100 = signal doubled | activation, % at 2 µM | 96,000 tested, 0.11% active;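 active = activation at 2 µM above a set limit, the mean plus 5 SD, cut at about 37% in these data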
Plk1 PBD FP = Plk1 (human) PBD binding inhibition. P53350. Plk1 PBD phosphopeptide binding, fluorescence polarization. inhibition, %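 (tested at about 20 µM)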. 97,000 tested, 0.13% active; in the data active = inhibition above about 34%, passing the limit was not always enough
PLK1 inh conf = confirmation of human PLK1 kinase inhibitors; shares compounds with PLK1 kinase inh; recombinant PLK1 kinase, TR-FRET peptide phosphorylation; inhibition, % at 10 µM; 210 tested, 20% active; AID 744;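 active = inhibition at or above 50% in each of two repeat confirmation tests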;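 also: 0% = DMSO max control and 100% = H-89 kinase-blocked min control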
TR-FRET interf = interferes with the Plk1 assay readout, not true inhibition | 210 tested, under 10 active | shares compounds with PLK1 kinase inh | inhibition (interference), % at 10 µM | Plk1 TR-FRET assay interference, compound added post-reaction;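 active = both duplicate runs show 50% or greater inhibition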;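 also: 0% = DMSO max control and 100% = H-89 min control inhibited reaction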
Starred values were filed as active, the others as inactive; nt = no result given; [ ] = another dose, or the depositor's remark. Compounds with a hit are over-represented: about 2% of the library has one in this group of screens.

SMILES	EphB4 antag	PLK1 kinase inh	LYP inh 2	Rev-RRE block	PTPN22 act	Plk1 PBD FP	others
CCCCOC(=O)c1ccc(NC(=O)Nc2ccc(OC)c(OC)c2)cc1	1.3	-8.7	6.8	4.2	-7.9	-15.3
O=C(CCc1ccc(S(=O)(=O)N2CCOCC2)cc1)Nc1nc(COc2ccccc2)cs1	0.1	2.0	5.5	9.7	-2.8	13.1
COc1ccccc1/C=C1\SC(=S)N(Nc2nc(C)cc(C)n2)C1=O	-3.7	-10.8	-9.4	4.9	11.7	-9.3
Cc1n[nH]c(C)c1N=Nc1cc(Cl)ccc1Cl	-5.2	53.7*	13.3	3.8	-9.3	13.3
COc1ccccc1C1CC(c2c(-c3ccccc3)c3cc(Cl)ccc3[nH]c2=O)=NN1S(C)(=O)=O (stereo not given)	16.6*	-5.4	13.5	6.4	-12.0	-27.9
O=C(CNC(=O)c1ccc(Oc2ccccc2)cc1)OC1CCCCC1=O (stereo not given)	3.2	-8.8	2.4	-1.3	-2.8	-0.8
CN(CCNC(=O)c1cn(C)c2ccc(S(=O)(=O)N(C)C)cc2c1=O)CCc1ccccc1	2.0	75.0*	nt	7.9	nt	0.9	PLK1 inh conf=-5.5;TR-FRET interf=-49.3
C/C(O)=C\c1nc2ccccc2oc1=O	-7.4	124.3*	-9.4	-1.1	12.4	8.6	PLK1 inh conf=-6.1;TR-FRET interf=-52.2
CCc1ccc(N(CC(=O)NC2CCCCC2)S(=O)(=O)c2c(C)noc2C)cc1	0.8	73.9*	nt	-1.4	nt	12.4	PLK1 inh conf=-8.4;TR-FRET interf=-59.0
CCCCOc1[nH]c2nc(-c3ccco3)n(Cc3ccco3)c(=N)c2c1C#N	2.4	-11.5	6.5	55.1*	-7.4	6.2
CCOCC(=O)Nc1nc2c(s1)C(=O)CC(C)(C)C2	-4.9	41.4	4.0	2.6	-5.6	10.3
COc1ccccc1NS(=O)(=O)c1cc(C)ccc1C	-3.0	-29.0	-5.4	8.2	7.1	14.7
CSc1nc(-c2ccccc2)nn1C(=O)c1ccc(C)cc1	0.9	-12.8	13.4	9.9	-10.8	16.1
COC(=O)CCC(=O)c1oc2ccc(Br)cc2c1N	-6.4	-12.4	-2.4	-1.4	1.9	25.6
CCCCOC(=O)C1[C@H]2C(=O)N(c3ccccc3CC)C[C@]23C=C[C@H]1O3 (stereo not given in full)	2.1	-5.8	4.8	6.7	-6.4	-24.3
CC1(C)CC(=O)c2sc(NC(=O)C3CC3)nc2C1	0.5	75.0*	nt	7.8	nt	5.8	PLK1 inh conf=-2.7;TR-FRET interf=-52.4
Cc1ccc(S(=O)(=O)Nc2nc3ccccc3nc2N2CCN(c3ccccc3F)CC2)cc1	0.4	-7.9	7.5	9.2	-7.8	-10.2
COc1ccc(S(=O)(=O)NCCSCc2ccco2)cc1Cl	2.1	-10.3	8.2	3.6	-10.8	0.0
Cc1ccnc(SCCn2c(N3CCOCC3)nc3c2c(=O)n(C)c(=O)n3C)n1	1.3	-9.8	12.0	7.5	-11.2	-7.4
CCc1ccccc1N1CC23C=CC(O2)C(C(=O)OCC(C)C)C3C1=O (stereo not given)	-5.4	71.7*	nt	-1.3	nt	6.5	PLK1 inh conf=-8.8;TR-FRET interf=-52.5
CCc1ccc2[nH]c(=O)c(CN(Cc3ccccc3)C(=O)Nc3ccccc3OC)cc2c1	10.1	-14.5	13.4	5.1	-11.9	7.1
CCSc1nnc(-c2sc3nnc(-c4ccccc4)c(-c4ccccc4)c3c2N)o1	3.2	-78.5	7.8	117.0*[fluorescence artefact?]	-4.8	-100.2
O=c1[nH]c2cc3c(cc2cc1C(c1nnnn1C1CCCCC1)N1CCSCC1)OCCO3 (stereo not given)	1.5	-28.0	18.9	51.2*	-19.5	-15.9
Cc1cc(C)nc(NN2C(=O)/C(=C/c3ccc(O)cc3)SC2=S)n1	1.6	1.3	12.7	58.4*	-10.8	-71.6
COc1ccc(NC(=O)Nc2nccs2)cc1	-5.7	3.8	6.5	6.6	-4.9	5.2
SMILES	EphB4 antag	PLK1 kinase inh	LYP inh 2	Rev-RRE block	PTPN22 act	Plk1 PBD FP	others
COC(=O)c1c(-c2ccc(Br)cc2)noc1N	-6.0	77.4*	-6.3	-4.2	5.8	5.6	PLK1 inh conf=62.7*;TR-FRET interf=-50.6
COc1ccccc1C(=O)Nc1ccccc1C(=O)N1CCCC1	0.6	-14.3	2.5	3.9	-0.2	4.3
CN(C(=S)NC(=O)CCCOc1ccc(Cl)cc1Cl)c1ccccc1	-6.9	-8.9	4.4	-2.9	-1.5	11.3
O=C(c1ccccc1)c1nc2ccccc2n(CCCn2c(=O)c(C(=O)c3ccccc3)nc3ccccc32)c1=O	-3.5	-5.8	9.1	5.7	-9.2	-3.7
CCCNC(=O)CS(=O)Cc1nc(-c2cccc(OC)c2)oc1C (stereo not given)	-2.4	-6.0	-2.1	-3.3	1.2	-9.5
COc1ccc(S(=O)(=O)N2CC3CCCN3c3cc(C(F)(F)F)ccc32)cc1 (stereo not given)	7.3	-5.5	25.0*	14.0	-21.8	3.8
O=C(NCc1ccccc1)C1COc2ccccc2O1 (stereo not given)	4.9	-4.9	-6.9	4.3	5.8	18.6
COc1ccc(C2(CNC(C)=O)CCOCC2)cc1OC	-6.9	61.9*	nt	5.6	nt	11.7
CCCCn1nc2cc(C(=O)NCc3ccccc3)ccc2c1OCC	1.4	-7.3	-6.0	10.4	8.9	-3.0
COc1ccc(C2OC(=O)CC2C(=O)N2CCN(c3cc(Cl)ccc3C)CC2)cc1OC (stereo not given)	-3.6	75.8*	nt	-0.9	nt	-18.9	PLK1 inh conf=-4.9;TR-FRET interf=-52.4
CCOc1ccc(Br)cc1CC(=O)O	-5.1	-5.4	-0.3	5.7	2.9	-15.6
CN(CC(=O)Nc1ccccc1Br)Cc1nc2ccccc2c(=O)[nH]1	0.9	34.8	0.3	7.0	0.3	2.4
Cn1c(NC(=O)c2ccccc2C(F)(F)F)cc(=O)n(C)c1=O	-4.0	76.3*	nt	4.4	nt	-0.4	PLK1 inh conf=4.1;TR-FRET interf=-59.5
O=C(NC1CC1)C1CCN(c2ncnc3c2sc2cccc(F)c23)CC1	2.2	-22.9	4.0	6.2	-4.9	-16.3
COc1ccc2[nH]c3nc(SCC(=O)NNC(=O)c4ccc(OC)c(OC)c4)nnc3c2c1	5.0	-0.6	14.1	2.6	-11.9	-17.4
O=C(N1CCN(c2ccccn2)CC1)N1c2ccccc2Sc2ccccc21	-6.9	-11.8	-1.8	-3.9	-1.2	-29.7
Cc1ccccc1NC(=O)c1ccc(S(=O)(=O)N(C)C)cc1	-2.7	72.3*	nt	-0.2	nt	-1.9	PLK1 inh conf=-11.8;TR-FRET interf=-58.9
CCNS(=O)(=O)c1ccc(NS(=O)(=O)c2cc(C)ccc2C)cc1	-1.6	-15.8	-2.7	-1.2	2.9	14.0
O=C(CN(Cc1ccccc1)S(=O)(=O)c1ccc(Br)cc1)NCc1ccco1	-4.1	84.9*	-9.8	8.4	8.0	11.5	PLK1 inh conf=-8.3;TR-FRET interf=-58.0
